Data set [1] deals with T1, Estrogen receptor (Homo sapiens, UniProt P03372).
T1 sequence (P03372 whole entry): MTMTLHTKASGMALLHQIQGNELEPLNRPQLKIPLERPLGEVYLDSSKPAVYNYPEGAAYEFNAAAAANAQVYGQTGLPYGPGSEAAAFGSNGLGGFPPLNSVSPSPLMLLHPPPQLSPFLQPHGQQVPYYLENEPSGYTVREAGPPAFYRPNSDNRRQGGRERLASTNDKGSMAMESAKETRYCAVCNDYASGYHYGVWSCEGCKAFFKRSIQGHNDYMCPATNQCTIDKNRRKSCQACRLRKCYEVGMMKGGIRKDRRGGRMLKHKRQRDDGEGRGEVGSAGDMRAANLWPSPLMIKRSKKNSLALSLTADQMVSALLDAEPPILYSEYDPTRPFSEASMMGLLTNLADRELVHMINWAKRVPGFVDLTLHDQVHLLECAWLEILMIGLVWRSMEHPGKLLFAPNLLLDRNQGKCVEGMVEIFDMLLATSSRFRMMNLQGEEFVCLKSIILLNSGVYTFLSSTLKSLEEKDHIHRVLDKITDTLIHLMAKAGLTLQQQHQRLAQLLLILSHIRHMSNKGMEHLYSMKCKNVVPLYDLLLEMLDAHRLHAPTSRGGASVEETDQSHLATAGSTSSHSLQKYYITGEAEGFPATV

Data set [2] has as its target T2, Estrogen receptor beta (Homo sapiens, UniProt Q92731).
Data set [3] concerns the target T3, Estrogen receptor (Rattus norvegicus) (UniProt P06211+Q62986). As to conditions: at 1 mg/kg.
In data set [4] the target is T3, Estrogen receptor (Rattus norvegicus). Conditions: at 1 mg/kg. The source holds these as a separate data set.
Data set [5] concerns the target T2, Estrogen receptor beta. Description: Potency in cellular transactivation assay utilizing HEK293 cells stably co-transfected with human estrogen receptor beta and the alkaline phosphatase reporter gene. Type of data set: functional, cell-based.
Data set [6] has as its target T1, Estrogen receptor. Description: Potency in cellular transactivation assay utilizing HEK293 cells stably co-transfected with human estrogen receptor alpha and the alkaline phosphatase reporter gene. Type of data set: functional, cell-based. A general note: A reporter such as luciferase makes a cellular process visible.
Data set [7] can be described thus: Bioavailability in rat (Sprague-Dawley) (female). As to conditions: female, Sprague-Dawley, in vivo. The class given is ADME, organism-based. In a few lines: (§1)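 Female Sprague–Dawley rats were dosed intravenously at 1 mpk (n = 2) and orally at 2 mpk (n = 3) for pharmacokinetic evaluation.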
Data set [8] in a line: Half life period in female Sprague-Dawley rats. Type of data set: ADME, organism-based. As to conditions: female, Sprague-Dawley, rat, in vivo. The method in brief: as §1
The nature of data set [9]: Plasma clearance of the compound in female Sprague-Dawley rats. The class given is ADME, organism-based. As to conditions: female, Sprague-Dawley, rat, plasma. In a few lines:
as §1

Molecules are shown by their SMILES. Some results are limits rather than exact numbers.
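Throughout, for Antagonism: Read-out is rat uterine weight, with subcutaneous dosing.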
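Throughout, for Estrogenic effect: intrinsic estrogenic activity read out as rat uterine weight after subcutaneous administration.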

T2 sequence (Q92731 whole entry): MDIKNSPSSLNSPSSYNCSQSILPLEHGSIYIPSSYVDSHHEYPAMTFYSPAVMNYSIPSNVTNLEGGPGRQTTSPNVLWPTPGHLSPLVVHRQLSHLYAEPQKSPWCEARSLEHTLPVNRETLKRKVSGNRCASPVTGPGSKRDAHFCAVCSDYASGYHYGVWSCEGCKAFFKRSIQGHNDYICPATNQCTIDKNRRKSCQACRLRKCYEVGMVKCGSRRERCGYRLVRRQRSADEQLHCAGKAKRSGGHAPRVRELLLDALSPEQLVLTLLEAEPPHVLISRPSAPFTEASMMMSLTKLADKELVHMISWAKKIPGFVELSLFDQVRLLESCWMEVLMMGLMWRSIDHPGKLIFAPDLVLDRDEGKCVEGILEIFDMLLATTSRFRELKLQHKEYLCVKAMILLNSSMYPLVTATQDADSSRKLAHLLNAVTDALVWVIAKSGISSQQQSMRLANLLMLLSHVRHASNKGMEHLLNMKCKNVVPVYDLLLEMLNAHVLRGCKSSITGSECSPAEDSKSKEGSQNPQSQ

Regarding `Oc1ccc2c(c1)SC(c1ccccc1)C(c1ccc(OCCN3CCCCC3)cc1)O2` (stereo not drawn), the results for the IC50 on Estrogen receptor [1] and against Estrogen receptor beta [2] were 11.9 nM and 300 nM, respectively.
For the compound `CCc1c(O)ccc2c1O[C@H](c1ccc(OCCN3CCCCC3)cc1)[C@H](c1ccc(O)cc1)S2`, the IC50 (in general, the concentration that gives 50% inhibition) on Estrogen receptor [1] is 4.7 nM; against Estrogen receptor beta [2] it was 25 nM.
In the case of `Oc1cccc([C@H]2Sc3cc(O)ccc3O[C@H]2c2ccc(OCCN3CCCCC3)cc2)c1`, the Antagonism in [3] was determined as 78%. Further, the IC50 at Estrogen receptor [1] turned out to be 4.1 nM; on Estrogen receptor beta [5], 157 nM; against Estrogen receptor [6] it was 5.4 nM; on Estrogen receptor beta [2] it was 115 nM. In data set [4], the Estrogenic effect came to 12%.
In the case of `CCc1cc(O)cc2c1S[C@@H](c1ccc(O)cc1)[C@@H](c1ccc(OCCN3CCCCC3)cc1)O2`, the IC50 was found to be 53.3 nM at Estrogen receptor [1], 1460 nM on Estrogen receptor beta [5], 342 nM against Estrogen receptor [6] and 185 nM against Estrogen receptor beta [2].
Regarding `Oc1cccc(C2Sc3cc(O)ccc3OC2c2ccc(OCCN3CCCCC3)cc2)c1` (stereo not drawn), in data set [3], the Antagonism came to 90%. The IC50 turned out to be 3 nM at Estrogen receptor [1], 245 nM on Estrogen receptor beta [5], 3.6 nM against Estrogen receptor [6] and 250 nM at Estrogen receptor beta [2]. In [4], this compound had an Estrogenic effect of 16%.
Turning to `Oc1ccc([C@@H]2Sc3ccc(O)cc3O[C@@H]2c2ccc(OCCN3CCCCC3)cc2)cc1`, the Antagonism in data set [3] amounted to 67%. For the same compound, the IC50 worked out at 1.8 nM against Estrogen receptor [1], 239 nM against Estrogen receptor beta [5], 5 nM at Estrogen receptor [6] and 44.4 nM on Estrogen receptor beta [2]. In addition, the bioavailability (commonly dose-corrected exposure relative to a reference, in per cent) in data set [7] is 0%. Also, the Estrogenic effect in data set [4] was 1%. For the same compound, the half-life (in general, the time needed for the level to fall by half in the phase considered) in data set [8] was 2.2 h. In addition, the clearance (in general, the rate of elimination divided by the concentration) in data set [9] is 154 mL/min/kg.
With `Oc1cccc([C@H]2Sc3cc(O)ccc3O[C@H]2c2ccc(OCCNC3CCCCCC3)cc2)c1`, the Antagonism in [3] is 57%. Further, the IC50 stood at 1.2 nM at Estrogen receptor [1], 67 nM at Estrogen receptor beta [5], 3.5 nM against Estrogen receptor [6] and 103 nM at Estrogen receptor beta [2]. The compound also displayed an Estrogenic effect in [4] of 22%.
Consider `Oc1ccc([C@@H]2Sc3cc(O)c(Cl)cc3O[C@@H]2c2ccc(OCCN3CCCCC3)cc2)cc1`, for which the Antagonism in data set [3] came to 36%. The IC50 against Estrogen receptor [1] came out at 5.4 nM; at Estrogen receptor beta [5], 2370 nM; against Estrogen receptor [6], 14.8 nM; at Estrogen receptor beta [2], 73 nM. Besides, the Estrogenic effect in [4] is 38%.
In the case of `Oc1ccc([C@@H]2Sc3c(O)cc(O)cc3O[C@@H]2c2ccc(OCCN3CCCCC3)cc2)cc1`, in [3], the Antagonism came out at 64%. The half-maximal inhibitory concentration (IC50) against Estrogen receptor [1] stood at 25 nM; on Estrogen receptor beta [2] it was 788 nM. This compound also yielded an Estrogenic effect in data set [4] of 7%.
In the case of `Oc1ccc([C@@H]2Sc3c(ccc(O)c3Cl)O[C@@H]2c2ccc(OCCN3CCCCC3)cc2)cc1`, the Antagonism in [3] is 67%. For the same compound, the IC50 on Estrogen receptor [1] came to 2.4 nM; against Estrogen receptor beta [5], 64 nM; against Estrogen receptor [6] it was 1 nM; on Estrogen receptor beta [2] it was 14 nM. The Estrogenic effect in data set [4] is 27%.
In the case of `Cc1cc2c(cc1O)O[C@H](c1ccc(OCCN3CCCCC3)cc1)[C@H](c1ccc(O)cc1)S2`, the IC50 against Estrogen receptor [1] is 34.9 nM; on Estrogen receptor beta [2] it was 595 nM.
Take `Cc1cc(O)cc2c1S[C@@H](c1ccc(O)cc1)[C@@H](c1ccc(OCCN3CCCCC3)cc1)O2`: the IC50 against Estrogen receptor [1] worked out at 2 nM; against Estrogen receptor beta [5] it was 200 nM; on Estrogen receptor [6] it was 5.5 nM; at Estrogen receptor beta [2], 46.2 nM. For the same compound, in data set [7], the bioavailability came to 6%. The compound also gave a half-life in data set [8] of 2.7 h. For the same compound, the clearance in data set [9] came to 51 mL/min/kg.
Consider `Oc1ccc([C@@H]2Sc3c(Cl)cc(O)cc3O[C@@H]2c2ccc(OCCN3CCCCC3)cc2)cc1`, for which, in data set [3], the Antagonism turned out to be 68%. For the same compound, the IC50 came to 0.51 nM at Estrogen receptor [1], 121 nM at Estrogen receptor beta [5], 3.4 nM on Estrogen receptor [6] and 8 nM on Estrogen receptor beta [2]. For the same compound, the Estrogenic effect in data set [4] amounted to 12%.
For the compound `Cc1c(O)ccc2c1O[C@H](c1ccc(OCCN3CCCCC3)cc1)[C@H](c1ccc(O)cc1)S2`, the Antagonism in [3] turned out to be 29%. For the same compound, the IC50 at Estrogen receptor [1] came to 1.2 nM; on Estrogen receptor beta [5] it was 68.3 nM; against Estrogen receptor [6] it was 9.3 nM; on Estrogen receptor beta [2] it was 54 nM. Moreover, in data set [4], the Estrogenic effect came to 27%.
Take `Oc1ccc([C@@H]2Sc3cc(O)ccc3O[C@@H]2c2ccc(OCCN3CCCCC3)cc2)cc1` (stereo in doubt; 11): the Antagonism in data set [3] stood at 77%. The compound also came in with an Estrogenic effect in data set [4] of 5%.
In the case of `Oc1cccc([C@H]2Sc3cc(O)ccc3O[C@H]2c2ccc(OCCN3CCOCC3)cc2)c1`, the Antagonism in data set [3] was found to be 54%. Further, the IC50 on Estrogen receptor [1] stood at 3.8 nM; on Estrogen receptor beta [5], 65.3 nM; against Estrogen receptor [6], 4.7 nM; against Estrogen receptor beta [2], 318 nM. The compound further showed an Estrogenic effect in data set [4] of 29%.
Turning to `Oc1ccc([C@@H]2Sc3cc(Cl)c(O)cc3O[C@@H]2c2ccc(OCCN3CCCCC3)cc2)cc1`, the IC50 against Estrogen receptor [1] came out at 23.1 nM; against Estrogen receptor beta [5], 3020 nM; against Estrogen receptor [6], 61 nM; against Estrogen receptor beta [2], 520 nM.
For the compound `CC1CCN(CCOc2ccc([C@@H]3Oc4ccc(O)cc4S[C@@H]3c3cccc(O)c3)cc2)CC1`, the Antagonism in [3] was 59%. Moreover, the IC50 on Estrogen receptor [1] turned out to be 0.8 nM; against Estrogen receptor beta [5], 132 nM; against Estrogen receptor [6] it was 4 nM; on Estrogen receptor beta [2], 109 nM. In [4], this compound returned an Estrogenic effect of 29%.
Regarding `COc1ccc(C2Sc3cc(O)ccc3OC2c2ccc(OCCN3CCCCC3)cc2)cc1` (stereo not drawn), the IC50 was 41.1 nM against Estrogen receptor [1], more than 1000 nM on Estrogen receptor beta [5], 274 nM on Estrogen receptor [6] and 792 nM at Estrogen receptor beta [2].
For the compound `Oc1ccc([C@@H]2Sc3cc(O)c(F)cc3O[C@@H]2c2ccc(OCCN3CCCCC3)cc2)cc1`, the Antagonism in data set [3] amounted to 53%. Besides, the IC50 at Estrogen receptor [1] came to 13.5 nM; against Estrogen receptor beta [2], 413 nM. This compound also came in with an Estrogenic effect in data set [4] of 13%.
On to `Oc1cccc([C@H]2Sc3cc(O)ccc3O[C@H]2c2ccc(OCCN3CCCC3)cc2)c1`, for which, in data set [3], the Antagonism came to 77%. In addition, the IC50 at Estrogen receptor [1] turned out to be 0.9 nM; on Estrogen receptor beta [5] it was 40.1 nM; on Estrogen receptor [6], 1.7 nM; at Estrogen receptor beta [2] it was 37 nM. In addition, the Estrogenic effect in data set [4] was determined as 22%.
In the case of `Oc1ccc2c(c1)SC(c1ccc(F)cc1)C(c1ccc(OCCN3CCCCC3)cc1)O2` (stereo not drawn), the Antagonism in [3] is 9.5%. Also, the 50% inhibitory concentration (IC50) amounted to 3.8 nM at Estrogen receptor [1], 1550 nM against Estrogen receptor beta [5], 94 nM at Estrogen receptor [6] and 66.6 nM against Estrogen receptor beta [2]. The same compound gave an Estrogenic effect in [4] of 5%.
Turning to `Oc1ccc([C@@H]2Sc3cc(O)cc(Cl)c3O[C@@H]2c2ccc(OCCN3CCCCC3)cc2)cc1`, the IC50 was 5.3 nM against Estrogen receptor [1], 1010 nM at Estrogen receptor beta [5], 25.4 nM against Estrogen receptor [6] and 105 nM against Estrogen receptor beta [2].
In the case of `Cc1cc(O)cc2c1O[C@H](c1ccc(OCCN3CCCCC3)cc1)[C@H](c1ccc(O)cc1)S2`, in [3], the Antagonism is -4%. Besides, the IC50 stood at 5.3 nM against Estrogen receptor [1], 690 nM against Estrogen receptor beta [5], 22.6 nM against Estrogen receptor [6] and 343 nM on Estrogen receptor beta [2]. Moreover, the Estrogenic effect in [4] was found to be 12%.
With `CN(C)CCOc1ccc([C@@H]2Oc3ccc(O)cc3S[C@@H]2c2cccc(O)c2)cc1`, in data set [3], the Antagonism stood at 34%. The IC50 on Estrogen receptor [1] is 1.4 nM; against Estrogen receptor beta [5] it was 7.3 nM; on Estrogen receptor [6], 2.3 nM; against Estrogen receptor beta [2], 129 nM. Also, in data set [4], the Estrogenic effect was 69%.
As for `Oc1ccc2c(c1)S[C@@H](c1ccccc1O)[C@@H](c1ccc(OCCN3CCCCC3)cc1)O2`, the values for the IC50 against Estrogen receptor [1] and against Estrogen receptor beta [2] were 1.3 nM and 1.1 nM, respectively.

The values are drawn from ChEMBL document CHEMBL1146754, “Estrogen receptor ligands. Part 4: The SAR of the syn-dihydrobenzoxathiin SERAMs” (Bioorg Med Chem Lett, 2004).
